From ChEMBL document CHEMBL1124161, “4-Hydroxy-3-quinolinecarboxamides with antiarthritic and analgesic activities” (J Med Chem, 1988)
The source made the active and inactive calls. The rule behind the calls is not given here.

Assays:
Cyclooxygenase = target: T1, Cyclooxygenase (Bos taurus, UniProt O62664+O62698); test: Inhibition of bovine Prostaglandin G/H synthase in seminal vesicle microsomes in vitro
T1 sequence (O62664 whole entry): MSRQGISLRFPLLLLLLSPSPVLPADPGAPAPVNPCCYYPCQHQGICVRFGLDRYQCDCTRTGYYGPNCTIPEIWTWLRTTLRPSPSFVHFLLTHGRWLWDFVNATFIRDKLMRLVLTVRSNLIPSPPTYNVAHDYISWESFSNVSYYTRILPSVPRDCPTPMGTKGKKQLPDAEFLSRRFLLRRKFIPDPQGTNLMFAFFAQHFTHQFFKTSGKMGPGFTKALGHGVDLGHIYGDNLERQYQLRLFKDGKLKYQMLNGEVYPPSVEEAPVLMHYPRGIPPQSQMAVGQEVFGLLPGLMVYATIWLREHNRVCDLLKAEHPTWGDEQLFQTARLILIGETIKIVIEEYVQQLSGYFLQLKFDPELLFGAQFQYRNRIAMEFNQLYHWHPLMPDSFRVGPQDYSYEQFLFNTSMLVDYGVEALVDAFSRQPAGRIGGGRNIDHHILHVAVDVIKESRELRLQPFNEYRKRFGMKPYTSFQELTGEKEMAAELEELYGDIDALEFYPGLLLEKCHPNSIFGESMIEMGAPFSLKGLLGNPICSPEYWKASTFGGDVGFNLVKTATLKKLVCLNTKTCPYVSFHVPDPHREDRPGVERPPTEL
T1 sequence (O62698 whole entry): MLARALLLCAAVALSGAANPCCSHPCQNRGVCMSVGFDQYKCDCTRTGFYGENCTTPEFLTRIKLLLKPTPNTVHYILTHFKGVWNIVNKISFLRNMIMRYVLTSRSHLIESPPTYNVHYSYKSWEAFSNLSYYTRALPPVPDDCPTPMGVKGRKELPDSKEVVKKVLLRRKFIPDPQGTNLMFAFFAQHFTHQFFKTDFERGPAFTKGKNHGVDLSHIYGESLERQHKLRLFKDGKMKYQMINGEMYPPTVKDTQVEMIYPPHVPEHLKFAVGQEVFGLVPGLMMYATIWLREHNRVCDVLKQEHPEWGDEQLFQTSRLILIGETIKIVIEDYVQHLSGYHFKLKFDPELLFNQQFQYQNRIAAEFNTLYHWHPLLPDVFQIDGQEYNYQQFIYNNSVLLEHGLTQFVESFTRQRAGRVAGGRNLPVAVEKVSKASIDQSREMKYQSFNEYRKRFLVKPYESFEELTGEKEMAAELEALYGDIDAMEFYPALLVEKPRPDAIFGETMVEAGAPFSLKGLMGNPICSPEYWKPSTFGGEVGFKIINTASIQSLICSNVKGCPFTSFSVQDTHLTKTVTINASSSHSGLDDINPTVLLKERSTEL

Rattus norvegicus [1] = test: Ulcerogenic effect after oral administration (intestinal ulcer); type: functional
Method in brief: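 Nonfasted male rats (150–180 g) killed 24 h after oral dosing, and intestinal ulcers scored. Ulceration index = (mean degree × rats with ulcers / rats) × 100. ED100 (index 100) determined graphically.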

Rattus norvegicus [2] = test: Anti-arthritis activity against adjuvant-induced arthritis in rats after peroral administration; type: functional
Method in brief: (§1)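 Groups of five male Lewis rats, 40–50 days old, given intraplantar injection in right hind paw of 0.6 mg Mycobacterium butyricum in 0.1 mL Bayol 55. Drug given in food from adjuvant day to day 17. Injected and noninjected hind paw volumes measured day 17 against normal controls. ED50 by least-squares curve fitting or Litchfield–Wilcoxon probit.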

Rattus norvegicus [3] = test: Ulcerogenic effect after oral administration (gastric ulcer); type: functional
Method in brief: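 Groups of eight female rats (120–150 g), fasted 24 h, dosed orally; killed 7 h later and stomachs scored. Ulceration index = (mean ulcer degree × rats with ulcers / number of rats) × 100, ulcers being scores above 0.5. ED100 (index 100, max 300) read graphically.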

Rattus norvegicus [4] = test: Antiinflammatory activity against carrageenan-induced foot edema in rat after peroral administration; type: functional; details: po
Method in brief: (§2)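 Groups of eight male Sprague-Dawley rats (150–180 g) dosed orally at the time of subplantar injection of 0.5 mg carrageenin. Paw volume difference measured before and 5 h after injection. Expressed as ED40, estimated graphically or by Litchfield–Wilcoxon probit analysis.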

Mus musculus [5] = test: Analgesic activity against acetic acid induced writhing test in mouse after peroral administration; type: functional
[6] = target: T2, Polyunsaturated fatty acid 5-lipoxygenase (Rattus norvegicus, UniProt P12527); test: Inhibition of 5-lipoxygenase from rat peritoneal neutrophils in vitro
T2 sequence (P12527 whole entry): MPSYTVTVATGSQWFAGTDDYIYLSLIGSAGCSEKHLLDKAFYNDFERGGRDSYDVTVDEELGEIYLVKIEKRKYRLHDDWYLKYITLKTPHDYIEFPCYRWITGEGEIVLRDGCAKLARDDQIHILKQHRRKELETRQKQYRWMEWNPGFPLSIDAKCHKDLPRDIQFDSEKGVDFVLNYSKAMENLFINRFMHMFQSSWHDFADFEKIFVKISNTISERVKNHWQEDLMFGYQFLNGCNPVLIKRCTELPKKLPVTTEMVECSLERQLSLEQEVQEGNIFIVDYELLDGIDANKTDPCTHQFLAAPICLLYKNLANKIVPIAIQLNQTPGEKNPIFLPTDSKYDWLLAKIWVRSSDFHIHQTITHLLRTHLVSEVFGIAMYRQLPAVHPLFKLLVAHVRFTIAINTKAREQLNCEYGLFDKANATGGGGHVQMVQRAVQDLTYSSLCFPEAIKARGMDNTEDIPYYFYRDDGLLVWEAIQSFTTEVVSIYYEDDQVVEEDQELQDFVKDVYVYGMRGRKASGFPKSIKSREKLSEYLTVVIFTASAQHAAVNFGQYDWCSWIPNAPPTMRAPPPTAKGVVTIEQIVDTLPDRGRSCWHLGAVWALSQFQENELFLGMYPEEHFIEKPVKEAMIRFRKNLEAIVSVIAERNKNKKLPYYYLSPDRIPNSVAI

Mus musculus [7] = test: Analgesic activity against acetic acid induced writhing test in mouse after peroral administration at 100 mg/kg; IA=Inactive; type: functional, organism-based; parameters: dose 100 mg/kg
Method in brief: (§3)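 Female mice (20–22 g), groups of 10, fasted 7 h; drug given orally 30 min before intraperitoneal injection of 0.2 mL 1% aqueous acetic acid. Stretching/writhing movements counted from minute 5 to 20 after irritant.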

Mus musculus [8] = test: Analgesic activity against acetic acid induced writhing test in mouse after peroral administration, treatment 6 hr before testing; type: functional; details: po
Method in brief: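 Groups of 10 female mice (20–22 g), fasted 7 h, dosed orally 6 h before ip injection of 0.2 mL 1% aqueous acetic acid. Stretching and writhing movements counted from minute 5 to 20 after irritant. ED50 evaluated graphically or by computerized least-squares curve fitting.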

Rattus norvegicus [9] = species on record: Rattus norvegicus; test: Antiarthritis activity against adjuvant-induced arthritis in rats; type: functional
Method in brief: as §1

Mus musculus [10] = test: Analgesic activity against acetic acid induced writhing test in mouse administered po at 100 mg/kg; IA=Inactive; type: functional, organism-based; parameters: dose 100 mg/kg
Method in brief: as §3

Rattus norvegicus [11] = test: Antiarthritis activity against adjuvant-induced arthritis in rats administered po at 10 mg/kg; IA= Inactive; type: functional, organism-based; parameters: dose 10 mg/kg
Rattus norvegicus [12] = test: Antiinflammatory activity against carrageenan-induced foot edema in rat administered po at 100 mg/kg; IA=Inactive; type: functional, organism-based; parameters: dose 100 mg/kg
Rattus norvegicus [13] = test: Antiinflammatory activity against carrageenan-induced foot edema in rat; type: functional
Method in brief: as §2

Mus musculus [14] = test: Analgesic activity against acetic acid induced writhing test in mouse administered po at 50 mg/kg; IA=Inactive; type: functional, organism-based; parameters: dose 50 mg/kg
Method in brief: as §3

Rattus norvegicus [15] = test: Antiinflammatory activity against carrageenan-induced foot edema in rat after oral administration of 20 mg/kg; IA=Inactive; type: functional, organism-based; parameters: dose 20 mg/kg
Rattus norvegicus [16] = test: Antiinflammatory activity against carrageenan-induced foot edema in rat after peroral administration of 300 mg/kg; IA=Inactive; type: functional, organism-based; parameters: dose 300 mg/kg
Rattus norvegicus [17] = test: Antiinflammatory activity against carrageenan-induced foot edema after peroral administration in rat; type: functional; details: po
Method in brief: as §2

[18] = Rattus norvegicus, po, read-out: ED50
[19] = Mus musculus, po, read-out: ED50

## O=C(Nc1nccs1)c1c(C(Cl)Cl)nc2c(C(F)(F)F)cccc2c1O
Cyclooxygenase
  IC50: 1800 nM
Rattus norvegicus [1]
  ED100: >500 mg/kg
Rattus norvegicus [2]; [18]
  ED50: 48 mg/kg
Rattus norvegicus [3]
  ED100: 270 mg/kg
Rattus norvegicus [4]
  ED40: > 100 mg/kg
Mus musculus [5]; [19]
  ED50: 1.1 mg/kg
[6]
  IC50: 2000 nM

## CC(=O)OC(c1nc2c(C(F)(F)F)cccc2c(O)c1C(=O)Nc1ccccn1)C(C)C (configuration not stated)
Rattus norvegicus [2]; [18]
  ED50: ≥ 5 mg/kg
Mus musculus [7]
  ED50: inactive

## CCC(=O)OC(CC)c1nc2c(C(F)(F)F)cccc2c(O)c1C(=O)Nc1nccs1 (stereo in doubt; 102)
Cyclooxygenase
  IC50: 2100 nM
Rattus norvegicus [1]
  ED100: >250 mg/kg
Mus musculus [8]
  ED50: 4.6 mg/kg
Rattus norvegicus [2]
  ED50: 0.7 mg/kg
Rattus norvegicus [3]
  ED100: >300 mg/kg
Rattus norvegicus [4]
  ED40: 4 mg/kg
Mus musculus [5]
  ED50: 50 mg/kg
[6]
  IC50: 3000 nM
Rattus norvegicus [9]
  ED50: 0.7 mg/kg

## CCC(OC(C)=O)c1nc2c(C(F)(F)F)cccc2c(O)c1C(=O)Nc1nccs1 (configuration not stated)
Rattus norvegicus [2]; [18]
  ED50: 4 mg/kg
Mus musculus [10]
  ED50: inactive

## O=C(Nc1nccs1)c1c(C(O)c2ccccc2)nc2c(C(F)(F)F)cccc2c1O (configuration not stated)
Rattus norvegicus [11]
  ED50: inactive
Rattus norvegicus [12]
  ED40: inactive
Mus musculus [10]
  ED50: inactive

## CCC(=O)N[C@@H](CC)c1nc2c(C(F)(F)F)cccc2c(O)c1C(=O)Nc1nccs1
Cyclooxygenase
  IC50: 400 nM
Rattus norvegicus [1]
  ED100: >100 mg/kg
Mus musculus [8]
  ED50: 4 mg/kg
Rattus norvegicus [2]; [18]
  ED50: 3 mg/kg
Rattus norvegicus [3]
  ED100: >300 mg/kg
Mus musculus [5]; [19]
  ED50: 20 mg/kg
[6]
  IC50: 2000 nM
Rattus norvegicus [13]
  ED40: > 100 mg/kg
Rattus norvegicus [9]
  ED50: 3.5 mg/kg

## Cc1cc(NC(=O)c2cnc3c(C(F)(F)F)cccc3c2O)no1
Mus musculus [14]
  ED50: inactive

## O=C(Nc1nccs1)c1c(Cc2ccccc2)nc2c(C(F)(F)F)cccc2c1O
Rattus norvegicus [15]
  ED50: inactive
Mus musculus [5]; [19]
  ED50: 40 mg/kg

## CCCCc1nc2c(C(F)(F)F)cccc2c(O)c1C(=O)Nc1nccs1
Rattus norvegicus [15]
  ED50: inactive
Mus musculus [5]; [19]
  ED50: 50 mg/kg

## O=C(Nc1nccs1)c1cnc2cc(Cl)ccc2c1O
Rattus norvegicus [16]
  ED50: inactive
Mus musculus [5]; [19]
  ED50: > 100 mg/kg

## CC(C)(C)C(O)c1nc2c(C(F)(F)F)cccc2c(O)c1C(=O)Nc1nccs1 (configuration not stated)
Rattus norvegicus [17]
  ED40: 4 mg/kg
Rattus norvegicus [2]; [18]
  ED50: 1.5 mg/kg
Mus musculus [5]; [19]
  ED50: 50 mg/kg

## CCCCCCCCCCCC(=O)OC(CC)c1nc2c(C(F)(F)F)cccc2c(O)c1C(=O)Nc1nccs1 (configuration not stated)
Rattus norvegicus [2]; [18]
  ED50: > 5 mg/kg
Mus musculus [7]
  ED50: inactive

## CCC(=O)OC(CC)c1nc2c(C(F)(F)F)cccc2c(O)c1C(=O)Nc1ccccn1 (configuration not stated)
Rattus norvegicus [2]; [18]
  ED50: > 5 mg/kg
Mus musculus [7]
  ED50: inactive

## Cc1cnc(NC(=O)c2cnc3c(C(F)(F)F)cccc3c2O)s1
Mus musculus [14]
  ED50: inactive
